Results taken from ChEMBL document CHEMBL3351539, “"On water" expedient synthesis of 3-indolyl-3-hydroxy oxindole derivatives and their anticancer activity in vitro” (Eur J Med Chem, 2014).
≈ marks a conversion by molar mass, not a printed value. Calls of active or inactive are those of the source. The calls are words filed in the database; no cut-off is given here.

What was measured:
[1] = Cytotoxicity against human U937 cells assessed as growth inhibition after 24 hrs by MTT assay; settings: U-937, 24 h
MCF7 [2] = assay: Cytotoxicity against human MCF7 cells assessed as growth inhibition after 24 hrs by MTT assay; settings: MCF7, 24 h
THP-1 = assay: Cytotoxicity against human THP1 cells assessed as growth inhibition after 24 hrs by MTT assay; settings: THP-1, 24 h
A549 = assay: Cytotoxicity against human A549 cells assessed as growth inhibition after 24 hrs by MTT assay; settings: A549, 24 h
U-937 [3] = assay: Ratio of etoposide IC50 to compound IC50 for human U937 cells assessed as growth inhibition after 24 hrs by MTT assay
MCF7 [4] = assay: Ratio of etoposide IC50 to compound IC50 for human MCF7 cells assessed as growth inhibition after 24 hrs by MTT assay
U-937 [5] = assay: Cytotoxicity against human U937 cells assessed as shrinkage in cell size at IC50 by light microscopy; format: functional, cell-based
Method in brief: (§1)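 U937 cells were exposed to one concentration per derivative and examined by light microscopy at 400X against untreated controls with intact cells. Cells were scored for shrinkage in cell size, nuclear condensation and formation of apoptotic bodies.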

U-937 [6] = assay: Cytotoxicity against human U937 cells assessed as formation of apoptotic bodies at IC50 by light microscopy; format: functional, cell-based
Method in brief: as §1

U-937 [7] = assay: Cytotoxicity against human U937 cells assessed as nuclear condensation at IC50 by light microscopy; format: functional, cell-based
Method in brief: as §1

Row | SMILES | IC50 [1] | IC50 (MCF7 [2]) | IC50 (THP-1) | IC50 (A549) | Ratio IC50 (U-937 [3]) | Ratio IC50 (MCF7 [4]) | Activity (U-937 [5]) | Activity (U-937 [6]) | Activity (U-937 [7])
1 | COc1ccc2[nH]cc(C3(O)C(=O)Nc4ccc(F)cc43)c2c1 (centres undefined) | 55.9 µg/mL (≈ 179 µM) | – | – | – | – | – | – | – | –
2 | O=C1N(Cc2ccc(Br)cc2)c2ccc(Cl)cc2C1(O)c1c[nH]c2ccc(Br)cc12 (centres undefined) | 12.2 µg/mL (≈ 22.2 µM) | 20.4 µg/mL (≈ 37.3 µM) | 6.06 µg/mL (≈ 11.1 µM) | 18.4 µg/mL (≈ 33.6 µM) | – | – | – | – | –
3 | O=C1N(Cc2ccccc2)c2ccccc2C1(O)c1c[nH]c2ccccc12 (centres undefined) | 43 µg/mL (≈ 121 µM) | – | 64.5 µg/mL (≈ 182 µM) | 22.8 µg/mL (≈ 64.2 µM) | – | – | – | – | –
4 | O=C1N(Cc2ccccc2Cl)c2ccccc2C1(O)c1c[nH]c2ccccc12 (centres undefined) | 15 µg/mL (≈ 38.5 µM) | 39.3 µg/mL (≈ 101 µM) | 6.97 µg/mL (≈ 17.9 µM) | 28.1 µg/mL (≈ 72.4 µM) | – | – | – | – | –
5 | Cc1ccc2c(c1)C(O)(c1c[nH]c3ccccc13)C(=O)N2 (centres undefined) | 83.4 µg/mL (≈ 300 µM) | – | – | – | – | – | – | – | –
6 | O=C1N(Cc2ccccc2Cl)c2ccc(Cl)cc2C1(O)c1c[nH]c2ccc(Br)cc12 (centres undefined) | 5.31 µg/mL (≈ 10.6 µM) | 21.3 µg/mL (≈ 42.3 µM) | 6.12 µg/mL (≈ 12.2 µM) | 16.5 µg/mL (≈ 32.9 µM) | 0.5 | – | – | – | –
7 | O=C1Nc2ccc(Br)cc2C1(O)c1c[nH]c2ccccc12 (centres undefined) | 19.3 µg/mL (≈ 56.2 µM) | – | – | 72.5 µg/mL (≈ 211 µM) | – | – | – | – | –
8 | Cc1ccc2[nH]cc(C3(O)C(=O)Nc4ccc(I)cc43)c2c1 (centres undefined) | 23.1 µg/mL (≈ 57.3 µM) | 84.5 µg/mL (≈ 209 µM) | 87.1 µg/mL (≈ 216 µM) | 25.2 µg/mL (≈ 62.3 µM) | – | – | – | – | –
9 | COc1cc([C@@H]2c3cc4c(cc3[C@@H](O[C@@H]3O[C@@H]5CO[C@@H](C)O[C@H]5[C@H](O)[C@H]3O)[C@H]3COC(=O)[C@H]23)OCO4)cc(OC)c1O [ETOPOSIDE] | 6.14 µg/mL (≈ 10.4 µM) | 17.8 µg/mL (≈ 30.2 µM) | – | 10.7 µg/mL (≈ 18.2 µM) | – | – | – | – | –
10 | O=C1N(Cc2ccccc2Br)c2ccccc2C1(O)c1c[nH]c2ccc(Br)cc12 (centres undefined) | 14.9 µg/mL (≈ 29.1 µM) | 24.7 µg/mL (≈ 48.3 µM) | 6.93 µg/mL (≈ 13.5 µM) | 29.8 µg/mL (≈ 58.1 µM) | – | – | – | – | –
11 | O=C1Nc2ccc(Cl)cc2C1(O)c1c[nH]c2ccccc12 (centres undefined) | 19.8 µg/mL (≈ 66.3 µM) | – | – | – | – | – | – | – | –
12 | O=C1Nc2ccc(OC(F)(F)F)cc2C1(O)c1c[nH]c2ccc(Br)cc12 (centres undefined) | – | 5.47 µg/mL (≈ 12.8 µM) | – | 13 µg/mL (≈ 30.4 µM) | – | 1 | – | – | –
13 | CN1C(=O)C(O)(c2c[nH]c3ccccc23)c2ccccc21 (centres undefined) | – | 49 µg/mL (≈ 176 µM) | – | – | – | – | – | – | –
14 | O=C1Nc2ccc(Br)cc2C1(O)c1c[nH]c2ccc(Br)cc12 (centres undefined) | 43.3 µg/mL (≈ 103 µM) | 68.7 µg/mL (≈ 163 µM) | 86.1 µg/mL (≈ 204 µM) | 25.1 µg/mL (≈ 59.5 µM) | – | – | – | – | –
15 | O=C1Nc2ccc(I)cc2C1(O)c1c[nH]c2ccccc12 (centres undefined) | 21.6 µg/mL (≈ 55.3 µM) | – | – | – | – | – | – | – | –
16 | O=C1Nc2ccc(I)cc2C1(O)c1c[nH]c2ccc(F)cc12 (centres undefined) | – | – | 62.4 µg/mL (≈ 153 µM) | 43.7 µg/mL (≈ 107 µM) | – | – | – | – | –

Row | SMILES | IC50 [1] | IC50 (MCF7 [2]) | IC50 (THP-1) | IC50 (A549) | Ratio IC50 (U-937 [3]) | Ratio IC50 (MCF7 [4]) | Activity (U-937 [5]) | Activity (U-937 [6]) | Activity (U-937 [7])
17 | O=C1N(Cc2ccccc2)c2ccc(Cl)cc2C1(O)c1c[nH]c2ccc(Br)cc12 (centres undefined) | 8.02 µg/mL (≈ 17.1 µM) | 8.64 µg/mL (≈ 18.5 µM) | 7.12 µg/mL (≈ 15.2 µM) | 13.3 µg/mL (≈ 28.5 µM) | – | 1 | Active | Active | Active
18 | O=C1Nc2ccc(OC(F)(F)F)cc2C1(O)c1c[nH]c2ccccc12 (centres undefined) | 16.8 µg/mL (≈ 48.2 µM) | 71.5 µg/mL (≈ 205 µM) | 13.7 µg/mL (≈ 39.4 µM) | – | – | – | – | – | –
19 | O=C1Nc2c(Cl)cccc2C1(O)c1c[nH]c2ccccc12 (centres undefined) | – | – | 86.1 µg/mL (≈ 288 µM) | – | – | – | – | – | –
20 | O=C1Nc2ccc(F)cc2C1(O)c1c[nH]c2ccccc12 (centres undefined) | 43.7 µg/mL (≈ 155 µM) | – | – | – | – | – | – | – | –
21 | Cc1ccc2[nH]cc(C3(O)C(=O)Nc4ccc(F)cc43)c2c1 (centres undefined) | 35.5 µg/mL (≈ 120 µM) | – | – | – | – | – | – | – | –
22 | COc1ccc2[nH]cc(C3(O)C(=O)Nc4ccc(Cl)cc43)c2c1 (centres undefined) | 39.8 µg/mL (≈ 121 µM) | – | – | – | – | – | – | – | –
23 | COc1ccc2[nH]cc(C3(O)C(=O)N(Cc4ccccc4Cl)c4ccc(Cl)cc43)c2c1 (centres undefined) | 6.07 µg/mL (≈ 13.4 µM) | 10.8 µg/mL (≈ 23.9 µM) | 4.27 µg/mL (≈ 9.42 µM) | 14.1 µg/mL (≈ 31.1 µM) | 0.5 | 1 | Active | Active | Active
24 | O=C1N(Cc2ccccc2)c2ccc(Cl)cc2C1(O)c1c[nH]c2ccccc12 (centres undefined) | 4.33 µg/mL (≈ 11.1 µM) | 24 µg/mL (≈ 61.8 µM) | 5.03 µg/mL (≈ 12.9 µM) | 18.3 µg/mL (≈ 47.1 µM) | 0.5 | – | Active | Active | Active
25 | O=C1N(Cc2ccccc2)c2ccccc2C1(O)c1c[nH]c2ccc(Br)cc12 (centres undefined) | 17.1 µg/mL (≈ 39.4 µM) | 31.2 µg/mL (≈ 72.1 µM) | 14.2 µg/mL (≈ 32.7 µM) | 25.1 µg/mL (≈ 57.9 µM) | – | – | – | – | –
26 | O=C1Nc2ccc(Cl)cc2C1(O)c1c[nH]c2ccc(Br)cc12 (centres undefined) | 25.3 µg/mL (≈ 67 µM) | 95.5 µg/mL (≈ 253 µM) | 98.5 µg/mL (≈ 261 µM) | 19.8 µg/mL (≈ 52.5 µM) | – | – | – | – | –
27 | O=C1Nc2ccc(F)cc2C1(O)c1c[nH]c2ccc(Br)cc12 (centres undefined) | – | – | 76 µg/mL (≈ 210 µM) | – | – | – | – | – | –
28 | O=C1N(Cc2ccccc2Cl)c2ccc(Cl)cc2C1(O)c1c[nH]c2ccccc12 (centres undefined) | 4.89 µg/mL (≈ 11.6 µM) | 20.6 µg/mL (≈ 48.7 µM) | 7.01 µg/mL (≈ 16.6 µM) | 15.8 µg/mL (≈ 37.2 µM) | 0.5 | – | – | – | –
29 | O=C1N(Cc2ccccc2Cl)c2ccccc2C1(O)c1c[nH]c2ccc(Br)cc12 (centres undefined) | 7.16 µg/mL (≈ 15.3 µM) | 22.3 µg/mL (≈ 47.7 µM) | 7.37 µg/mL (≈ 15.8 µM) | 16.2 µg/mL (≈ 34.5 µM) | – | – | – | – | –
30 | COc1ccc2[nH]cc(C3(O)C(=O)Nc4ccc(I)cc43)c2c1 (centres undefined) | – | – | 69.2 µg/mL (≈ 165 µM) | – | – | – | – | – | –
31 | COc1ccc2[nH]cc(C3(O)C(=O)N(Cc4ccccc4Cl)c4ccccc43)c2c1 (centres undefined) | 7.6 µg/mL (≈ 18.1 µM) | 13.4 µg/mL (≈ 32.1 µM) | 5.6 µg/mL (≈ 13.4 µM) | 33.1 µg/mL (≈ 79 µM) | – | 1 | – | – | –
